This passage reports IC50, viability and Activity results from ChEMBL document CHEMBL4052613, “Structure-activity relationship studies of 1,7-diheteroarylhepta-1,4,6-trien-3-ones with two different terminal rings in prostate epithelial cell models” (Eur J Med Chem, 2017).

The subject of one experiment is PWR-1E. In words: Antiproliferative activity against human PWR-1E cells after 3 days by WST-1 assay. Format: cell-based. The note with it: 72 h. The method in brief:
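PWR-1E non-neoplastic prostate epithelial cells grown in keratinocyte serum-free medium with bovine pituitary extract and recombinant human EGF. WST-1 proliferation read-out after 3 days of exposure.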
For orientation: Tetrazolium dyes change colour on reduction, which living cells bring about.

For experiment [1], the system named is PC-3. In words: Induction of apoptosis in human PC3 cells assessed as viable cells at 10 uM after 16 hrs by F2N12S orange and SYTOX green double staining based flow cytometry (reference value: 95%). Format: functional. The note with it: PC-3, 16 h, read-out: Activity. For orientation: A flow cytometer gives signals particle by particle.
In experiment [2] the test system is PC-3. The experiment is described as follows: Induction of apoptosis in human PC3 cells assessed as apoptotic cells at 5 uM after 16 hrs by F2N12S orange and SYTOX green double staining based flow cytometry (reference value: 2 to 3%). Format: functional.
The test system of experiment [3] is PC-3. The experiment is described as follows: Induction of apoptosis in human PC3 cells assessed as viable cells at 30 uM after 16 hrs by F2N12S orange and SYTOX green double staining based flow cytometry (reference value: 95%). Format: functional. The note with it: PC-3, 16 h, read-out: Activity.
The test system of experiment [4] is PC-3. The experiment is described as follows: Induction of apoptosis in human PC3 cells assessed as apoptotic cells at 10 uM after 16 hrs by F2N12S orange and SYTOX green double staining based flow cytometry (reference value: 2 to 3%). Format: functional.
For experiment [5], the system named is PC-3. In words: Induction of apoptosis in human PC3 cells assessed as viable cells at 20 uM after 16 hrs by F2N12S orange and SYTOX green double staining based flow cytometry (reference value: 95%). Format: functional. The note with it: PC-3, 16 h, read-out: Activity.
The test system of experiment [6] is PC-3. The experiment is described as follows: Induction of apoptosis in human PC3 cells assessed as necrotic cells at 20 uM after 16 hrs by F2N12S orange and SYTOX green double staining based flow cytometry (reference value: 2 to 3%). Format: functional.
For experiment [7], the system named is PC-3. The experiment is described as follows: Induction of apoptosis in human PC3 cells assessed as apoptotic cells at 40 uM after 16 hrs by F2N12S orange and SYTOX green double staining based flow cytometry (reference value: 2 to 3%). Format: functional.
In experiment [8] the test system is PC-3. The experiment is described as follows: Induction of apoptosis in human PC3 cells assessed as viable cells at 5 uM after 16 hrs by F2N12S orange and SYTOX green double staining based flow cytometry (reference value: 95%). Format: functional. The note with it: PC-3, 16 h, read-out: Activity.
Experiment [9] concerns PC-3. In words: Induction of apoptosis in human PC3 cells assessed as necrotic cells at 5 uM after 16 hrs by F2N12S orange and SYTOX green double staining based flow cytometry (reference value: 2 to 3%). Format: functional.
Experiment [10] relates to PC-3. In words: Induction of apoptosis in human PC3 cells assessed as necrotic cells at 30 uM after 16 hrs by F2N12S orange and SYTOX green double staining based flow cytometry (reference value: 2 to 3%). Format: functional.
For experiment [11], the system named is PC-3. The experiment is described as follows: Induction of apoptosis in human PC3 cells assessed as necrotic cells at 40 uM after 16 hrs by F2N12S orange and SYTOX green double staining based flow cytometry (reference value: 2 to 3%). Format: functional.
Experiment [12] concerns PC-3. In words: Induction of apoptosis in human PC3 cells assessed as apoptotic cells at 20 uM after 16 hrs by F2N12S orange and SYTOX green double staining based flow cytometry (reference value: 2 to 3%). Format: functional.
The subject of experiment [13] is PC-3. The experiment is described as follows: Induction of apoptosis in human PC3 cells assessed as viable cells at 40 uM after 16 hrs by F2N12S orange and SYTOX green double staining based flow cytometry (reference value: 95%). Format: functional. To be noted: PC-3, 16 h, read-out: Activity.
Experiment [14] has as its system PC-3. In words: Induction of apoptosis in human PC3 cells assessed as necrotic cells at 10 uM after 16 hrs by F2N12S orange and SYTOX green double staining based flow cytometry (reference value: 2 to 3%). Format: functional.
The subject of experiment [15] is PC-3. In words: Induction of apoptosis in human PC3 cells assessed as apoptotic cells at 30 uM after 16 hrs by F2N12S orange and SYTOX green double staining based flow cytometry (reference value: 2 to 3%). Format: functional.

Consider `COc1cc(/C=C/C(=O)CC(=O)/C=C/c2ccc(O)c(OC)c2)ccc1O` [CURCUMIN], for which half-maximal inhibition with PWR-1E (IC50) required 8.14 µM.
`CN[C@@H]1C[C@H]2O[C@@](C)([C@@H]1OC)n1c3ccccc3c3c4c(c5c6ccccc6n2c5c31)C(=O)NC4` [STAUROSPORINE]: in the experiment with PC-3 [1], the viability at 10 µM was 84%. For the same compound, the Activity in the experiment on PC-3 [2] is given as 9%; in the experiment on PC-3 [4], 10%; in the experiment on PC-3 [6], 8%; with PC-3 [7], 60%; with PC-3 [9], 4%; with PC-3 [10] it was 8%. Moreover, the Activity in the experiment with PC-3 [11] amounted to 9%; in the experiment with PC-3 [12], 24%; with PC-3 [14] it was 6%; in the experiment with PC-3 [15], 47%. The viability at 30 µM in the experiment with PC-3 [3] worked out at 46%. Also, the viability at 20 µM with PC-3 [5] came to 68%. Moreover, the viability at 5 µM with PC-3 [8] worked out at 87%. In addition, the viability at 40 µM in the experiment on PC-3 [13] came out at 31%.
